# Screening data (PubChem BioAssay)
# A selection: hits, their analogues and other compounds. The true share with any hit is near 2.6%.
# Yeast life ext: yeast lifespan extension; S. cerevisiae growth with nicotinamide, OD615; deaD strain in restrictive glucose medium; inhibition of the nicotinamide effect, % at 10 µM; 0.68% of 130,000 active; AID 775;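 active means inhibition above a set limit, placed 3 SD over the median of all compounds, cut at about 26% in these data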;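 further: 0% = nicotinamide-treated wells and 100% = cells grown without nicotinamide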
#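 Assay system: DeaD-strain S. cerevisiae. Medium: CSMM-D glucose medium, restrictive. Reagent: nicotinamide, 1.5 mM, co-present with compound. Compound: 10 µM single point, 0.25% DMSO. Schedule: culture preincubation 4 h, compound exposure 48 h, both 30 °C. Detection: absorbance at 615 nm.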
# RAM inhibit: inhibitors of the yeast RAM network. 1.8% of 190,000 active. inhibition, % at 50 µM. S. cerevisiae dse1pr::URA3 reporter, 5-FOA growth OD615, 2 d; analog-sensitive cbk1-as2 kinase mutant strain;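 active means inhibition above a set limit, 3 SD over mean compound inhibition, cut at about 8.4% in these data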;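 further: 0% = DMSO-only wells with no growth and 100% = 10 µM 1-NA-PP1 full growth; inhibition rescues growth on 5-FOA so higher OD means more RAM inhibition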
# Yeast growth inh: yeast BB579 growth reduction in restrictive medium; AID 804; inhibition, % at 10 µM; 0.51% of 140,000 active; S. cerevisiae BB579 growth, OD615, 48 h;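 active means inhibition above a set limit, 3 SD over the mean compound inhibition, cut at about 44% in these data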
#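 Detection: OD615 turbidity measurement; Material: Saccharomyces cerevisiae DeaD strain BB579, replicative lifespan model yeast; Timing: 48 h exposure, 30 °C; Doses: single 10 µM dose; Medium: CSMM-D restrictive synthetic medium containing dextrose (glucose); Controls: amphotericin B at 10 µg/mL as positive control.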
# The depositor's hits bear a star; . = no result shown.
SMILES,Yeast life ext,RAM inhibit,Yeast growth inh
CN1CCN(c2nc3ccccn3c(=O)c2C=C2C(=O)N(C)C(=O)N(C)C2=O)CC1,11,2,-14
CCN(CC)c1ccc(N=Cc2c(O)n(-c3ccc(Cl)cc3)c(=O)[nH]c2=O)cc1,-18,11*,-19
CN(C)C1(c2nnnn2-c2ccc(Cl)cc2)CCCCC1,-9,1,-37
CC1=CC(=C2C(=O)NC(=S)NC2=O)C=C(C(F)(F)F)N1CCc1ccccc1,.,11*,.
COc1ccc(C)cc1NC1=NCCCS1,.,4,.
Cc1cc(/C=C2/C(=O)NC(=O)N(C)C2=O)c(C)n1-c1ccccc1,.,4,.
Cc1nn(Cc2ccccc2)c(Cl)c1C(=O)OCC(=O)NCC1CCCO1 (stereo not drawn),.,2,.
Cc1c2ccncc2c(C)c2c1[nH]c1ccccc12,-8,-1,100*
O=C(CCl)NCC1CCCO1 (stereo not drawn),.,1,.
O=P(Oc1ccccc1)(Oc1ccccc1)C(Nc1ccccc1)c1ccccc1 (stereo not drawn),4,9.4*,-7
N#CSCC(=O)N1c2ccccc2CCc2ccccc21,43*,1,-51
CCOc1ccc(N2C(=O)/C(=C\c3cccs3)C(=O)NC2=S)cc1,.,5,.
CNC(=O)Oc1ccc(-c2cn3cc(Cl)ccc3n2)cc1,-5,3,-20
O=C1NC(=O)N(CCC2=CCCCC2)C(=O)/C1=C/c1ccc(O)cc1,41*,-1,-40
COc1ccc(CCNC(=O)c2c(N)n(CCN3CCOCC3)c3nc4ccccc4nc23)cc1,-23,-2,28
CCCCCCn1c(=O)c(C(=O)Nc2cnccn2)c(O)c2ccccc21,.,8.7*,.
O=C(CSC1c2ccccc2-c2ccccc21)N/N=C/c1ccccc1O,10,3,-35
Cc1cccc(C)c1NC(=O)c1cccn(Cc2ccc3c(c2)OC(F)(F)O3)c1=O,-17,1,-37
CC(C)n1c(=O)c(C=Nc2ccc(S(N)(=O)=O)cc2)c(O)n(Cc2ccco2)c1=O,-6,2,-14
CCc1ccc(NP(=O)(Oc2ccccc2F)Oc2ccccc2F)cc1,.,7,.
CN=C(SCc1cc2c(cc1Cl)OCO2)c1c(O)n(C)c(=O)n(C)c1=O,56*,-1,18
CC(C)c1ccc(-n2c(O)c(/C=N/NC(=O)c3ccncc3)c(=O)[nH]c2=O)cc1,-1,0,-33
O=C(c1ccc(-c2ccccc2)c(F)c1)C1CCCN(CCO)C1 (stereo not drawn),.,-1,.
CCCCCc1nc2c(c(=O)c3ccccc3n2C)c(=O)n1C1CCCCCC1,34*,2,15
O=C1NC(=O)N(c2cccc(Br)c2)C(=O)/C1=C/c1ccsc1,.,0,.
SMILES,Yeast life ext,RAM inhibit,Yeast growth inh
Cc1c(C(=O)C(=O)N2CCC3(CC2)OCCO3)c2ccccc2n1C,.,0,.
CNC(=O)Oc1cccc(-c2cn3cc(OC(=O)NC)ccc3n2)c1,-3,0,51*
COc1ccc(C(=O)C(C)(C)NO)cc1,9,-1,52*
Nc1c(C(=O)NCCc2ccccc2)c2nc3ccccc3nc2n1CCN1CCOCC1,-35,-1,99*
CCCNC(=O)N1CCC2(CC1)OCCO2,.,2,.
CCN1C(=O)C(=Cc2cc(C)n(C3CC3)c2C)C(=O)N(CC)C1=S,1,4,-53
CNS(=O)(=O)c1ccc(N=Cc2c(O)n(-c3ccccc3)c(=O)[nH]c2=O)cc1,.,9.4*,.
Cc1cc(C=C2C(=O)NC(=S)NC2=O)c(C)n1-c1ccc2c(c1)OCO2,39*,8,-39
Cc1cccc(N/N=C(\C(N)=O)C2=NC(C)(C)Cc3ccccc32)c1,-6,0,-36
CCN(CC)c1ccc(CNCCc2ccc(F)cc2)cc1,.,1,.
CCN(CC)c1ccc(N=Cc2c(O)n(-c3ccc(OC)cc3)c(=O)[nH]c2=O)cc1,-8,4,-79
c1ccc2c(c1)[nH]c1cnccc12,6,2,-42
O=c1c(C=Nc2cccnc2Cl)c(O)n(CCCCl)c(=O)n1C1CCCCC1,-3,8,-39
CCN(CC)CC(O)c1ccc(C2CCCC2)cc1 (stereo not drawn),3,0,-44
Cn1c(NN=O)nc2ccccc21,.,2,.
CCOc1ccc(/C=C2/C(=O)NC(=O)N(CCc3ccc(F)cc3)C2=O)cc1,49*,3,-13
Fc1c(F)c(F)c(N2CCNCC2)c(F)c1F,.,3,.
CCCCn1c(=O)c(C=Nc2ccc(Cl)cc2)c(O)n(Cc2ccco2)c1=O,1,8.5*,-58
Nc1ccccc1C(=O)OCC(=O)N1CCc2ccccc21,-5,2,-20
COP(=O)(OC)C(Nc1ccccn1)c1ccccc1 (stereo not drawn),-3,0,-11
Cc1cc(C=C2C(=O)N(C)C(=S)N(C)C2=O)c(C)n1-c1cccnc1,51*,1,13
CC(=O)NC(Cc1ccc(N(CCCl)CCCl)cc1)C(=O)O (stereo not drawn),.,1,2
O=c1c2ccccc2nc(CSc2ncnc3nc[nH]c23)n1-c1ccccc1Cl,.,10*,-2
CNS(=O)(=O)c1ccc(N=Cc2c(O)n(-c3cccc(C)c3)c(=O)[nH]c2=O)cc1,.,1,.
Cc1nonc1OCCNc1ccc([N+](=O)[O-])c2cccnc12,-3,8,-12
SMILES,Yeast life ext,RAM inhibit,Yeast growth inh
O=C1NC(=S)N(c2ccccc2F)C(=O)/C1=C\c1cccs1,6,2,73*
CN1CCc2c(C#N)c(Cl)nc(Cl)c2C1,1,1,-8
CC1=CC(=C2C(=O)NC(=S)NC2=O)C=C(C(F)(F)F)N1Cc1ccccc1,.,5,.
CCN1C(=O)C(=Cc2ccc(C)s2)C(=O)N(CC)C1=S,66*,9.5*,-19
CCCCCn1c(=O)c(C(=O)NCc2ccncc2)c(O)c2ccccc21,0,-2,0
CCCCCc1nc2ccccc2c(=O)n1-c1ccccc1[N+](=O)[O-],7,5,-21
c1ccc(CC(NCc2ccco2)c2ccccc2)cc1 (stereo not drawn),.,1,.
Cn1c(O)c(C(=O)c2ccccc2Cl)c(=O)n(C)c1=O,.,0,3
Cc1nc2ccccc2c(=O)n1-c1ccc(Cl)cc1[N+](=O)[O-],.,1,.
COCCN1Cc2cc(=O)n3c([nH]c4ccccc43)c2C1=N,.,-1,.
CN(C)C1(c2nnnn2CCOC(=O)Nc2ccc(Cl)cc2)CCCCC1,66*,1,-12
O=C(O)CCCc1ccc(N(CCCl)CCCl)cc1,27*,9.8*,-23
COc1ccc(C(=O)C23CN4CN(CN(C4)C2)C3)cc1,.,1,.
CCc1ccc(-n2c(O)c(/C=N/NC(=O)c3ccncc3)c(=O)[nH]c2=O)cc1,0,11*,-9
CCN(CC)P(=O)(c1n(CC)cc[n+]1CC)N(CC)CC,.,0,.
COc1cc(/C=C2\C(=O)NC(=O)N(CCc3ccc(F)cc3)C2=O)ccc1O,12,-1,2
O=C(Nc1ccc(C(F)(F)F)cc1)c1cccn(Cc2ccc3c(c2)OC(F)(F)O3)c1=O,-5,10*,-94
Cc1cc(C=C2C(=O)NC(=O)NC2=O)c(C)n1-c1ccc2c(c1)OCO2,-4,3,-19
O=c1c2ccccc2nc(CSc2ncnc3nc[nH]c23)n1-c1ccccc1,1,3,-47
COc1ccc(/C=C2\C(=O)NC(=O)N(CCC3=CCCCC3)C2=O)c(OC)c1,19,-1,-21
